Assay results gathered from unrelated publications.
Lines come from different studies, so protocols differ.
Target: Beta-adrenergic receptor kinase 1 (GRK2, Homo sapiens, UniProt P25098)
Sequence (P25098 1-689, as in one of the studies): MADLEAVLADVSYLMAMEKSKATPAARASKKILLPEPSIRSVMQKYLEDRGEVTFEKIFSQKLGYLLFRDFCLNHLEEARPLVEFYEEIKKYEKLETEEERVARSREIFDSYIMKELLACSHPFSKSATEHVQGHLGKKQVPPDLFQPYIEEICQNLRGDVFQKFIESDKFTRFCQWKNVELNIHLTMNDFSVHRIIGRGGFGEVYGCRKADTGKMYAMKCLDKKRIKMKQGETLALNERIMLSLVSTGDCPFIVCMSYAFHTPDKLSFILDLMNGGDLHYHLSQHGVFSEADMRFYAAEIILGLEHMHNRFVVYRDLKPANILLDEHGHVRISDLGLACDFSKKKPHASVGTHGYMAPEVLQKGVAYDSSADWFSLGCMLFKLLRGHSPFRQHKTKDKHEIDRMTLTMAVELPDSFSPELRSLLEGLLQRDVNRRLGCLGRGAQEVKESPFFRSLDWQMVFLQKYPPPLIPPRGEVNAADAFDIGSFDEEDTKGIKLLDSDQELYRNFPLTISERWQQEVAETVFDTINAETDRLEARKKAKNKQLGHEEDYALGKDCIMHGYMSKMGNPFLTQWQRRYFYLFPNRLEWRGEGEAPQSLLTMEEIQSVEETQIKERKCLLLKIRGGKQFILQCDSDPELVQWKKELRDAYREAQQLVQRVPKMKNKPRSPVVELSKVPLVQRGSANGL

With `CCCCNc1ncc2c(-c3ccc(F)cc3)nn(C[C@H]3CC[C@H](N)CC3)c2n1` the inhibition was -6.2% (target engagement in cells, inhibitor, chemoproteomics; 20 mM).
For `CC1CCCN1c1nccc(-c2cnn3ncccc23)n1` (stereo not shown), the remaining binding was 69% (binding, competition with immobilised ligand; 1 µM).
`Cc1cc(NC(=O)c2cccc3cc(-c4cccc5[nH]nc(N)c45)ccc23)ccc1F` gave an activity vs control of 73% (enzyme activity, inhibitor; 0.1 µM).
With `O=C1NC(=O)c2cc(Nc3ccc(F)cc3)c(Nc3ccc(F)cc3)cc21` the remaining signal was 104% (cell-free assay; 0.5 µM).
`CN(C(=O)c1ccccc1)c1cc(N(C)c2ccc3c(c2)CCc2ccc(C(=O)NCCN4CCOCC4)cc2C3=O)ccc1F` gave a remaining binding of 100% (cell-free assay, competition with immobilised ligand; 1 µM).
`O=C(Nc1cnn(-c2csc(C(=O)NC3COC3)c2)c1)Nc1ccccc1Cl` has a remaining activity of 96.1% (enzyme activity, inhibitor; 5 µM).
`O=C(NCc1ncc(C(F)(F)F)cc1Cl)c1ccc2c(c1)C1(CCS(=O)(=O)CC1)[C@H](C1CC1)N2S(=O)(=O)c1ccc(F)cc1` has a remaining binding of 56% (cell-free assay, competition with immobilised ligand; 1 µM).
The inhibition of `COc1cc2ncnc(Nc3ccc(Oc4ccccc4)c(C)c3C)c2cc1OC` is reported as -2% (enzyme activity, inhibitor; 1 µM).
The remaining activity of `CC(C)(C)c1nc2c(s1)c1nc(N)ncc1c1ccc(NS(=O)(=O)c3c(F)cccc3F)c(F)c12` is reported as 90% (enzyme activity, inhibitor, radiometric; 1 µM).
`c1ccc(CNc2nc(N3CCOc4ccccc43)nc3c2CCCC3)cc1` has an inhibition of -6.7% (target engagement in cells, inhibitor, chemoproteomics; 20 mM).
With `CCc1ccccc1C(=O)Nc1n[nH]c2c(C)c(F)c(C3C(C#N)=C(C)N(C)C(C)=C3C#N)cc12` the remaining binding was 100% (cell-free assay, competition with immobilised ligand; 1 µM).
`CCCS(=O)(=O)Nc1ccc(F)c(C(=O)c2c[nH]c3ncc(-c4ccc(Cl)cc4)cc23)c1F` gave an inhibition of under 20% (enzyme activity, inhibitor; 1 µM).
For `O=C(Nc1cccnn1)N1CC(C/C=C/c2cncc(Oc3ccc(C(F)(F)F)cn3)n2)C1`, the remaining binding was 96% (cell-free assay, competition with immobilised ligand; 1 µM).
`O=C1Nc2ccc(Cl)cc2C1=Cc1cc(Cl)c(O)c(Cl)c1` has a remaining signal of 93.4% (cell-free assay; 0.5 µM).
`COc1cc(Cl)c(C(=O)N[C@@H](CN[C@H]2CC[C@@H](N)CC2)Cc2ccc(C#N)cc2)cc1-c1ccc(CN[C@H](C)c2ccc(C)cc2)o1` has a remaining activity of 105% (enzyme activity, inhibitor; 1 µM).
The remaining binding of `C[C@H](NC(=O)c1cnc2n1[C@](C)(Cc1ccc(C#N)cc1)C(=O)N2c1cc(Cl)c(F)c(Cl)c1)C(=O)NC1(c2ccccn2)CC1` is reported as 100% (cell-free assay, competition with immobilised ligand; 1 µM).
